Measured values from different studies.
Each line is one published result; the experiments were not run side by side.
Target: Calcium/calmodulin-dependent protein kinase type 1G (CAMK1G, Homo sapiens, UniProt Q96NX5)

For `COc1cc(Cl)c(C(=O)N[C@@H](CN[C@H]2CC[C@@H](N)CC2)Cc2ccc(C#N)cc2)cc1-c1ccc(CN[C@H](C)c2ccc(C)cc2)o1`, the remaining activity was 99% (enzyme activity, inhibitor; 1 µM).
For `CN1CC(Oc2cnc(C#N)cc2-c2ccn3nc(NC(=O)C4CC4)cc3c2)C1`, the inhibition was -1% (enzyme activity, inhibitor; 1 µM).
For `O=C1Nc2ccc(Cl)cc2C1=Cc1cc(Cl)c(O)c(Cl)c1`, the remaining signal was 96.6% (cell-free assay; 0.5 µM).
With `Cc1ccc(C(=O)Nc2ccc(CN3CCN(C)CC3)c(C(F)(F)F)c2)cc1C#Cc1cnc2cccnn12` the remaining signal was 95% (cell-free assay; 23.5 nM).
`Cc1cc(NC(=O)c2cccc3cc(-c4cccc5[nH]nc(N)c45)ccc23)ccc1F` has an activity vs control of 102% (enzyme activity, inhibitor; 0.1 µM).
`COc1cc2c(Nc3ccc(Br)cc3F)ncnc2cc1OCC1CCN(C)CC1` gave a remaining signal of 101% (cell-free assay; 0.5 µM).
For `Cc1sc(C(=O)NC2COC2)cc1-n1cc(NC(=O)Nc2c(F)cccc2Cl)cn1`, the remaining activity was 93.1% (enzyme activity, inhibitor; 10 µM).
For `O=C1NC(c2ccccn2)Sc2ccccc21` (stereo not drawn), the remaining binding was 100% (cell-free assay, competition with immobilised ligand; 1 µM).
The remaining signal of `Nc1ncnc2occ(-c3ccc(NC(=O)Nc4cc(C(F)(F)F)ccc4F)cc3)c12` is reported as 41% (cell-free assay; 20 µM).
The remaining binding of `CO[C@@H](C)c1c(Nc2ccc([C@@H](N(C)C(=O)C3CCS(=O)(=O)CC3)C(F)(F)F)cc2)cnc2cc(Cl)nn12` is reported as 100% (cell-free assay, competition with immobilised ligand; 1 µM).
`O=C(Nc1cnn(-c2csc(C(=O)NC3COC3)c2)c1)Nc1ccccc1Cl` has a remaining activity of 94.2% (enzyme activity, inhibitor; 5 µM).
With `O=C(NCCCC1CCCCC1)c1ccc(CNC(=O)c2cnn(-c3ccccc3)c2C(F)(F)F)cc1` the remaining binding was 100% (cell-free assay, competition with immobilised ligand; 0.1 µM).
With `CC(C)(O)[C@H]1CC[C@H](Nc2ccc3ncc(-c4cccc(C(F)(F)F)c4)n3n2)CC1` the remaining activity was 81.6% (enzyme activity, inhibitor; 1 µM).
For `N#CCCc1ccc2c(c1)-c1[nH]c3ccc([N+](=O)[O-])cc3c1CC(=O)N2`, the remaining signal was 103% (cell-free assay; 0.5 µM).
With `c1ccc(N2CCN(Cc3nc4ccccc4[nH]3)CC2)nc1` the remaining binding was 100% (cell-free assay, competition with immobilised ligand; 1 µM).
